# Calls of active or inactive are those of the source. The calls are words filed in the database; no cut-off is given here.
# Assays:
# [1] = Half-life in Sprague-Dawley rat at 11.6 mg/kg, po by LC/MS/MS analysis; format: ADME, organism-based; details: in vivo
# [2] = AUC in Sprague-Dawley rat at 11.6 mg/kg, po by LC/MS/MS analysis; format: ADME, organism-based; design: dose 11.6 mg/kg; details: in vivo
# [3] = Toxicity in dog assessed as adverse effect at 400 to 500 mg/kg, po measured for 14 days; format: organism-based, Canis lupus familiaris; details: in vivo, 336 h, dose 400-500 mg/kg, time 14 day
# Procedure, shortened: (§1)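 Fourteen-day GLP toxicology study with daily oral administration; NOAEL determined.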
# [4] = Drug metabolism assessed as diamine metabolite formation
# [5] = Oral bioavailability in Sprague-Dawley rat at 11.6 mg/kg by LC/MS/MS analysis; format: ADME, organism-based; details: in vivo
# Procedure, shortened: (§2)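 Jugular vein-cannulated male Sprague Dawley rats (180–200 g, n = 3/route). Intravenous arm: active acid at 10 mg/kg in 0.9% saline, plasma sampled 0.08–8 h. Oral arm: prodrug at a dose equivalent to 10 mg/kg acid in 25:75 PEG 400/WFI, plasma sampled 0.25–24 h. Levels by LC/MS/MS; F = (AUCpo/AUCiv) × 100.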
# Escherichia coli [6] = experiment: Synergistic antibacterial activity against multidrug-resistant Escherichia coli ARC 2687 infected in CD-1 mouse model of neutropenic thigh infection assessed as reduction in colony forming unit in presence of cefpodoxime at 10 to 100 mg/kg, po administered every 6 hrs interval; format: functional, organism-based; details: dose 10-100 mg/kg
# Procedure, shortened: (§3)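 Female CD-1 mice (20–22 g, 3/arm) made neutropenic with ip cyclophosphamide, 150 mg/kg on day −4 and 100 mg/kg on day −1. Each thigh received an im inoculum of 5.5 × 10^6–1.6 × 10^7 CFU from saline suspension (OD625 0.1, diluted). Dosing began 2 h post-infection, q6h. Oral agents were given in 0.5% HPMC/0.1% Tween 80; meropenem was given sc in water. Thighs were taken at 24 h, homogenized and plated on TSA (35 °C overnight) for CFU counts.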
# [7] = Oral bioavailability in Sprague-Dawley rat at 10 mg/kg by LC/MS/MS analysis; format: ADME, organism-based; details: in vivo; procedure, shortened: as §2
# [8] = Toxicity in rat assessed as adverse effect at 400 to 500 mg/kg, po measured for 14 days; format: organism-based; details: in vivo, 336 h, dose 400-500 mg/kg, time 14 day; procedure, shortened: as §1
# Escherichia coli [9] = experiment: Synergistic antibacterial activity against multidrug-resistant Escherichia coli ARC 2687 infected in CD-1 mouse model of neutropenic thigh infection assessed as reduction in colony forming unit in presence of cefpodoxime at 50 to 100 mg/kg, po administered every 6 hrs interval; format: functional; details: dose 50-100 mg/kg; procedure, shortened: as §3
# [10] = Cmax in Sprague-Dawley rat at 11.6 mg/kg, po by LC/MS/MS analysis; format: ADME, organism-based; design: route oral, dose 11.6 mg/kg; details: in vivo
# Escherichia coli [11] = experiment: In vivo antibacterial activity against multidrug-resistant Escherichia coli ARC 2687 infected in CD-1 mouse model of neutropenic thigh infection assessed as colony forming unit at 600 mg/kg, sc administered at 6 hrs interval relative to pretreatment; format: functional; procedure, shortened: as §3
# Enterobacter cloacae [12] = experiment: Antibacterial activity against Enterobacter cloacae ARC 6055 drug resistant clinical isolates assessed as reduction in bacterial growth by CLSI based broth dilution method; format: functional
# Procedure, shortened: (§4)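 Broth microdilution per CLSI in cation-adjusted Mueller–Hinton broth against drug-resistant clinical isolates; MIC read as the lowest concentration preventing bacterial growth.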
# [13] = Inhibition of bacterial TEM-1 assessed as equilibrium constant using nitrocefin as chromogenic substrate by absorbance plate reader analysis
# Klebsiella pneumoniae [14] = experiment: Synergistic antibacterial activity against Klebsiella pneumoniae ARC 6098 drug resistant clinical isolates assessed as MIC for cefpodoxime antibacterial activity by CLSI based broth dilution method (Rvb > 64 ug/ml); format: functional
# [15] = AUC in Sprague-Dawley rat at 10 mg/kg, iv by LC/MS/MS analysis; format: ADME, organism-based; design: dose 10 mg/kg; details: in vivo
# Procedure, shortened: (§5)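 Jugular vein-cannulated male Sprague Dawley rats, 180–200 g, n = 3, given 10 mg/kg iv in 0.9% saline. Formulation pH checked at 4–7. […] Half-life taken from linear regression of the semilog concentration–time plot.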
# Escherichia coli [16] = experiment: Synergistic antibacterial activity against Escherichia coli ARC 6059 drug resistant clinical isolates assessed as MIC for cefpodoxime antibacterial activity by CLSI based broth dilution method (Rvb > 64 ug/ml); format: functional
# Klebsiella pneumoniae [17] = experiment: Antibacterial activity against Klebsiella pneumoniae ARC 6082 drug resistant clinical isolates assessed as reduction in bacterial growth by CLSI based broth dilution method; format: functional; procedure, shortened: as §4
# Citrobacter freundii [18] = experiment: Antibacterial activity against Citrobacter freundii ARC 3518 carbapenem resistant clinical isolates assessed as reduction in bacterial growth by CLSI based broth dilution method; format: functional; procedure, shortened: as §4
# Klebsiella oxytoca [19] = experiment: Synergistic antibacterial activity against Klebsiella oxytoca ARC 5389 carbapenem resistant clinical isolates assessed as MIC for cefpodoxime antibacterial activity by CLSI based broth dilution method (Rvb > 64 ug/ml); format: functional
# [20] = Half-life in Sprague-Dawley rat at 10 mg/kg, iv by LC/MS/MS analysis; format: ADME, organism-based; details: in vivo; procedure, shortened: as §5
# Escherichia coli [21] = experiment: Synergistic antibacterial activity against Escherichia coli ARC 6077 drug resistant clinical isolates assessed as MIC for cefpodoxime antibacterial activity by CLSI based broth dilution method (Rvb > 64 ug/ml); format: functional
# Enterobacter cloacae [22] = experiment: Synergistic antibacterial activity against Enterobacter cloacae ARC 6055 drug resistant clinical isolates assessed as MIC for cefpodoxime antibacterial activity by CLSI based broth dilution method (Rvb > 64 ug/ml); format: functional
# Escherichia coli [23] = experiment: Antibacterial activity against Escherichia coli ARC 6077 drug resistant clinical isolates assessed as reduction in bacterial growth by CLSI based broth dilution method; format: functional; procedure, shortened: as §4
# Escherichia coli [24] = experiment: Synergistic antibacterial activity against Escherichia coli ARC 6064 drug resistant clinical isolates assessed as MIC for cefpodoxime antibacterial activity by CLSI based broth dilution method (Rvb > 64 ug/ml); format: functional
# Klebsiella pneumoniae [25] = experiment: Synergistic antibacterial activity against Klebsiella pneumoniae ARC 6082 drug resistant clinical isolates assessed as MIC for cefpodoxime antibacterial activity by CLSI based broth dilution method (Rvb > 64 ug/ml); format: functional
# [26] = Clearance in Sprague-Dawley rat at 10 mg/kg, iv by LC/MS/MS analysis; format: ADME, organism-based; details: in vivo; procedure, shortened: as §5
# Klebsiella pneumoniae [27] = experiment: Synergistic antibacterial activity against Klebsiella pneumoniae ARC 6107 carbapenem resistant clinical isolates assessed as MIC for cefpodoxime antibacterial activity by CLSI based broth dilution method (Rvb > 64 ug/ml); format: functional
# Citrobacter freundii [28] = experiment: Synergistic antibacterial activity against Citrobacter freundii ARC 3518 carbapenem resistant clinical isolates assessed as MIC for cefpodoxime antibacterial activity by CLSI based broth dilution method (Rvb > 64 ug/ml); format: functional
# [29] = Renal clearance in Sprague-Dawley rat at 10 mg/kg, iv by LC/MS/MS analysis; format: ADME, organism-based; details: in vivo; procedure, shortened: as §5
# [30] = Drug excretion in Sprague-Dawley rat urine assessed as unchanged drug at 10 mg/kg, iv by LC/MS/MS analysis; format: ADME, organism-based; details: read-out: Drug excretion
# Procedure, shortened: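 Male Sprague Dawley rats, 10 mg/kg iv in 0.9% saline, n = 3. Urine assayed for unchanged parent drug, reported as percent of the administered iv dose.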
# Escherichia coli [31] = experiment: Antibacterial activity against Escherichia coli ARC 6059 drug resistant clinical isolates assessed as reduction in bacterial growth by CLSI based broth dilution method; format: functional; procedure, shortened: as §4
# Escherichia coli [32] = experiment: Antibacterial activity against Escherichia coli ARC 6078 drug resistant clinical isolates assessed as reduction in bacterial growth by CLSI based broth dilution method; format: functional; procedure, shortened: as §4
# Escherichia coli [33] = experiment: Antibacterial activity against Escherichia coli ARC 2687 drug resistant clinical isolates assessed as reduction in bacterial growth by CLSI based broth dilution method; format: functional; procedure, shortened: as §4
# Klebsiella pneumoniae [34] = experiment: Antibacterial activity against Klebsiella pneumoniae ARC 6098 drug resistant clinical isolates assessed as reduction in bacterial growth by CLSI based broth dilution method; format: functional; procedure, shortened: as §4
# Escherichia coli [35] = experiment: Synergistic antibacterial activity against Escherichia coli ARC 6078 drug resistant clinical isolates assessed as MIC for cefpodoxime antibacterial activity by CLSI based broth dilution method (Rvb > 64 ug/ml); format: functional
# Klebsiella pneumoniae [36] = experiment: Antibacterial activity against Klebsiella pneumoniae ARC 6088 carbapenem-resistant clinical isolates assessed as reduction in bacterial growth by CLSI based broth dilution method; format: functional; procedure, shortened: as §4
# [37] = Volume of distribution at steady state in Sprague-Dawley rat at 10 mg/kg, iv by LC/MS/MS analysis; format: ADME, organism-based; details: in vivo, read-out: Vdss; procedure, shortened: as §5
# Klebsiella oxytoca [38] = experiment: Antibacterial activity against Klebsiella oxytoca ARC 5389 carbapenem resistant clinical isolates assessed as reduction in bacterial growth by CLSI based broth dilution method; format: functional; procedure, shortened: as §4
# Enterobacter cloacae [39] = experiment: Synergistic antibacterial activity against Enterobacter cloacae ARC 6049 drug resistant clinical isolates assessed as MIC for cefpodoxime antibacterial activity by CLSI based broth dilution method (Rvb > 64 ug/ml); format: functional
# Enterobacter cloacae [40] = experiment: Antibacterial activity against Enterobacter cloacae ARC 6049 drug resistant clinical isolates assessed as reduction in bacterial growth by CLSI based broth dilution method; format: functional; procedure, shortened: as §4
# Escherichia coli [41] = experiment: Antibacterial activity against Escherichia coli ARC 6064 drug resistant clinical isolates assessed as reduction in bacterial growth by CLSI based broth dilution method; format: functional; procedure, shortened: as §4
# Klebsiella pneumoniae [42] = experiment: Synergistic antibacterial activity against Klebsiella pneumoniae ARC 6088 carbapenem resistant clinical isolates assessed as MIC for cefpodoxime antibacterial activity by CLSI based broth dilution method (Rvb > 64 ug/ml); format: functional
# [43] = Protein binding in Sprague-Dawley rat plasma assessed as fraction unbound at 5 to 100 uM; format: ADME, cell-free; details: dose 5-100 µM
# Procedure, shortened: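 Rat plasma protein binding reported as mean percent unbound across 5–100 μM.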
# [44] = Cmax in Sprague-Dawley rat at 10 mg/kg, iv by LC/MS/MS analysis; format: ADME, organism-based; design: route intravenous, dose 10 mg/kg; details: in vivo; procedure, shortened: as §5
# Klebsiella pneumoniae [45] = experiment: Antibacterial activity against Klebsiella pneumoniae ARC 6107 carbapenem resistant clinical isolates assessed as reduction in bacterial growth by CLSI based broth dilution method; format: functional; procedure, shortened: as §4
smiles,measurement,setting,value
CC1=C[C@@H](C(N)=O)N2C[C@@H]1N(O[C@H](F)C(=O)OC(C)C)C2=O,half-life,[1],66 min
same,AUC,[2],7040 ng·h/mL
same,Activity,[3],Non-Toxic
same,Drug metabolism,[4],Metabolite detected
same,bioavailability,[5],98%
same,Activity,Escherichia coli [6],Active
same,bioavailability,[7],98%
same,Activity,[8],Non-Toxic
same,Activity,Escherichia coli [9],1.11 log10CFU/g
same,Cmax,[10],5800 ng/mL
C[C@@H](O)[C@H]1C(=O)N2C(C(=O)O)=C(S[C@@H]3CN[C@H](C(=O)N(C)C)C3)[C@H](C)[C@H]12 [MEROPENEM],Activity,Escherichia coli [11],-1.46 log10CFU/g
CC1=C[C@H](C(N)=O)N2C[C@@H]1N(O[C@H](F)C(=O)O)C2=O,MIC,Enterobacter cloacae [12],1 µg/mL
same,Ki,[13],340 pM
same,MIC,Klebsiella pneumoniae [14],0.125 µg/mL
same,AUC,[15],7190 ng·h/mL
same,MIC,Escherichia coli [16],0.125 µg/mL
same,MIC,Klebsiella pneumoniae [17],64 µg/mL
same,MIC,Citrobacter freundii [18],0.25 µg/mL
same,MIC,Klebsiella oxytoca [19],0.5 µg/mL
same,half-life,[20],24 min
same,MIC,Escherichia coli [21],0.125 µg/mL
same,Drug metabolism,[4],Metabolite detected
same,MIC,Enterobacter cloacae [22],0.125 µg/mL
same,MIC,Escherichia coli [23],4 µg/mL
same,MIC,Escherichia coli [24],0.5 µg/mL
same,MIC,Klebsiella pneumoniae [25],0.125 µg/mL
same,clearance,[26],23.1 mL/min/kg
same,MIC,Klebsiella pneumoniae [27],0.25 µg/mL
same,MIC,Citrobacter freundii [28],0.13 µg/mL
same,CL renal,[29],13.4 mL/min/kg
same,dose excreted,[30],60%
same,MIC,Escherichia coli [31],16 µg/mL
same,MIC,Escherichia coli [32],0.25 µg/mL
same,MIC,Escherichia coli [33],0.5 µg/mL
same,MIC,Klebsiella pneumoniae [34],16 µg/mL
same,MIC,Escherichia coli [35],0.25 µg/mL
same,MIC,Klebsiella pneumoniae [36],16 µg/mL
same,Vd,[37],0.7 L/kg
same,MIC,Klebsiella oxytoca [38],16 µg/mL
same,MIC,Enterobacter cloacae [39],0.125 µg/mL
same,MIC,Enterobacter cloacae [40],1 µg/mL
same,MIC,Escherichia coli [41],8 µg/mL
same,MIC,Klebsiella pneumoniae [42],0.125 µg/mL
same,fraction unbound,[43],91%
same,Cmax,[44],17500 ng/mL
same,MIC,Klebsiella pneumoniae [45],4 µg/mL

# From ChEMBL document CHEMBL4765376, “Discovery of an Orally Available Diazabicyclooctane Inhibitor (ETX0282) of Class A, C, and D Serine β-Lactamases” (J Med Chem, 2020)
